Bioassay records: PubChem, several laboratories
CHO parental Ca: counter-screen for OX1R antagonists: effect in parental CHO cells; parental CHO-K1, ATP-induced calcium, Fluo-8 fluorescence; inhibition, % at 5.6 µM; hit rate 0.63% among 330,000;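 active means inhibition above that plate's mean sample inhibition plus 3 SD, cut at about 26% in these data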;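 further: 0% = ATP-challenged DMSO wells and 100% = DMSO wells without ATP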
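Assay system: parental CHO cells; Read-out basis: percent inhibition of ATP-evoked calcium rise, normalized to controls; Benchmarks: ATP and no-ATP DMSO wells; Compound dosing: single nominal dose of 5.6 µM per compound; Signal: Fluo-8 calcium dye fluorescence; Also added: ATP as calcium-mobilizing challenge; Repeats: singlicate.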
PGE2 EP2 inh: EP2 receptor (human) inhibition. P43116. C6 glioma cells expressing human EP2, cAMP TR-FRET; cells stimulated with saturating PGE2. inhibition, % at 25 µM. hit rate 0.52% among 260,000. AID 1422;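 active means percent inhibition above 40 after rounding to a whole number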;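 further: rat C6 glioma host cells with rolipram phosphodiesterase inhibitor present; the protocol text gives 20 µM as final concentration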
Target sequence (P43116 whole entry, looked up): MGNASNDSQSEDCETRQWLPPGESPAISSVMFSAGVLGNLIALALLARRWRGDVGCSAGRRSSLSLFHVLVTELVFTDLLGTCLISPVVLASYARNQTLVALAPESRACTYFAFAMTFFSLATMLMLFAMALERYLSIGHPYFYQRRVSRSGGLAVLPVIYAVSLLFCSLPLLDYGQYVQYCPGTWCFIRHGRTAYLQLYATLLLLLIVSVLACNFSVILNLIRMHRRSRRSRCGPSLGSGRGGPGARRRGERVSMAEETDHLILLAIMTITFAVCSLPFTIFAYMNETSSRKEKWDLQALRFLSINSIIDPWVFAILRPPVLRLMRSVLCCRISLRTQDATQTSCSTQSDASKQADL
GPR7 antag: blocks human GPR7 receptor signaling; hit rate 1.1% among 290,000; GPR7-expressing cells, fluorescence antagonist assay; inhibition, % at 4.4 µM; P48145; in the data active means inhibition above about 16%, passing the limit was not always enough;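 further: cells stimulated with the agonist NPW; 0% = agonist with vehicle and 100% = vehicle without agonist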
Target sequence (P48145 whole entry, looked up): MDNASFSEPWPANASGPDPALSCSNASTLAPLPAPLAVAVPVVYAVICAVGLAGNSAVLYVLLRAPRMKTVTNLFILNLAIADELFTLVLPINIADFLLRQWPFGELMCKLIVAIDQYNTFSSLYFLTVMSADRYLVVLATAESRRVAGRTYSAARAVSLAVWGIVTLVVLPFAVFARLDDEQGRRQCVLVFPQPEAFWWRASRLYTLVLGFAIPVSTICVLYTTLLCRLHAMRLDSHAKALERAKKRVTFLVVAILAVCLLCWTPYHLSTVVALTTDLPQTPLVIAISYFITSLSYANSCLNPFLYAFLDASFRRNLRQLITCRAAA
EP2 mod: modulates human prostaglandin E2 receptor EP2 signaling; P43116; induction, % at 25 µM; EP2-expressing cells, cAMP HTRF FRET, PGE2 co-stimulation; hit rate 0.83% among 260,000;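 active means compounds whose cAMP rise, as percent of the full-agonist control response, exceeds 60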;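 further: rat C6 glioma line stably carrying human EP2 under a CMV promoter; the protocol text gives 20 µM as final concentration; 100% = response of wells given 1 µM PGE2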
OX1R antag-1: human HCRTR1 antagonism; CHO/OX1R cells, Fluo-8 calcium fluorescence, orexin A; inhibition, % at 5 µM; hit rate 0.43% among 330,000; AID 434989;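 active means inhibition above its plate's threshold, mean inhibition of all tested compounds on the plate plus 3 SD, cut at about 37% in these data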;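 further: 0% = orexin A challenge wells and 100% = SB-334867-A antagonist wells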
OX1R antag-2: blocks the human orexin 1 receptor; O43613; OX1R-expressing cells, FRET antagonist read-out; inhibition, % at 6.6 µM; hit rate 1.8% among 330,000; AID 485270; in the data active means inhibition mostly above about 38%, no sharp cut-off; inactive means mostly below about 40%;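 further: 0% = agonist challenge alone and 100% = reference antagonist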
Numbers without * were called inactive; · = no result shown; ! = a repeat was not active. In the library only some 3.7% were active in any assay of this set; here they are far more common.

SMILES | CHO parental Ca | PGE2 EP2 inh | GPR7 antag | EP2 mod | OX1R antag-1 | OX1R antag-2
CCOc1cc(/C=N/N=C2/NC(=O)C(CC(=O)O)S2)ccc1OS(=O)(=O)c1ccc(C)cc1 (stereo unspecified) | · | 5 | -2 | 0 | · | ·
O=C(NC(c1ccccc1)c1ccccn1)c1cccc([N+](=O)[O-])c1 (stereo unspecified) | -22 | 7 | -3 | -13 | -21 | 14
CN(C)S(=O)(=O)c1ccc(NC(=O)N2CCN(c3cccc(C(F)(F)F)c3)CC2)cc1 | 39* | 8 | -9 | -40 | 48* | 34
COc1ccc(-n2nc3c(N)n[nH]c3cc2=O)cc1 | -9 | 6 | -6 | 27 | -7 | 54*
COc1ccc(NC2CCCN(C(=O)c3cn(C)c4ccccc34)C2)cc1 (stereo unspecified) | -20 | · | 1 | · | -6 | 38*
CNc1nc(SC)n(C)c(=O)c1N=O | -8 | 5 | -5 | 19 | -6 | 48*
CCN1/C(=C/c2ccc3cc(C)ccc3[n+]2C)Sc2ccc3sccc3c21 | · | 45* | 12 | -60 | · | ·
Cc1ccc(CC(=O)Nc2ncc([N+](=O)[O-])s2)cc1 | 10 | 4 | 5 | -17 | -10 | 40*
N#CCSc1nnc(COc2cccc3ccccc23)n1-c1cccc(Cl)c1 | -16 | 3 | -8 | 72*! | -21 | 3
S=C(NCc1ccncc1)Nc1cccc(Cl)c1 | -9 | 4 | -12 | 6 | -3 | 5
COc1cccc(/C=N/NC(=O)CSc2nnc(C)n2-c2ccccc2)c1O | -13 | · | -4 | 2 | -16 | 23
CCOC(=O)Cn1c(=NC(=O)C(C)C)sc2c(C)cc(C)cc21 | -19 | 6 | 16 | 30 | -40 | 24
COCCn1c(=O)n(CC(=O)NCc2ccc(F)cc2)c2cccnc21 | · | 6 | · | 1 | · | ·
c1nc2sc3c(c2c2nnnn12)CCCC3 | -17 | 10 | 18* | 18 | -16 | 15
CCOC(=O)c1ccc(NC(=O)CCCN2C(=O)NC3(CCCC3)C2=O)cc1 | -21 | · | · | · | -15 | 2
CC(CCc1ccccc1)NC(=O)C(Cc1ccccc1)NS(=O)(=O)c1cccs1 (stereo unspecified) | -21 | 1 | 6 | 20 | -18 | 38*
COc1ccccc1NS(=O)(=O)c1cccc(NC(=O)Nc2ccc(Cl)cc2)c1 | 82* | 9 | -5 | -66 | 51* | 52*
Cc1cc(C)n2c(SCC(=O)Nc3ccc(Cl)cn3)nnc2n1 | · | 10 | 9 | -2 | · | ·
Cc1cccc(N(CC(=O)NCCSCc2ccco2)S(=O)(=O)c2ccccc2)c1 | -11 | 12 | -2 | 20 | 32 | 59
O=[N+]([O-])c1cnc2ccccc2c1 | -8 | 2 | -6 | 0 | -3 | 71*
CCOC(=O)C1CCCN(C(=O)c2cc3cc4ccc(OC)cc4nc3o2)C1 (stereo unspecified) | -13 | · | -2 | · | -15 | 13
O=C(Nc1ccccc1)Nc1cccc2nsnc12 | -15 | 5 | -7 | -34 | -11 | 35
O=C(O)C1CCC(CN(Cc2cccc(Br)c2)C(=S)Nc2ccccc2F)CC1 (stereo unspecified) | -4 | 5 | -22 | 35 | -19 | 10
COc1ccccc1NS(=O)(=O)c1cccc(NC(=O)Nc2ccccc2)c1 | 23 | 10 | -10 | -82 | 44* | 23
COc1ccccc1CN1CC(C(=O)N(C)Cc2ccncc2C)CCC1=O (stereo unspecified) | 1 | · | -7 | · | -17 | 27
SMILES | CHO parental Ca | PGE2 EP2 inh | GPR7 antag | EP2 mod | OX1R antag-1 | OX1R antag-2
NC(=O)c1ccc(SCC(=O)OCC(=O)N2CCCC2=O)c([N+](=O)[O-])c1 | -4 | · | · | · | -8 | 67*
C=CCc1cccc(/C=N/NC(=O)C(=O)Nc2ccc(C)cc2)c1O | -14 | 6 | -7 | 21 | -16 | 49*
CN(CC(=O)Nc1c(Cl)cccc1Cl)C(=O)c1ccccc1-c1nc2ccccc2s1 | -33 | · | · | · | -45 | 38
Cc1cc2cc(CN(Cc3ccccc3)Cc3nnnn3C3CCCC3)c(=O)[nH]c2cc1C | · | 14 | · | 71* | · | ·
COCCNC(=S)N/N=C/c1ccc(OCc2ccc(C(=O)OC)cc2)c(OC)c1 | -6 | 12 | -4 | -4 | -1 | 2
CSc1ccccc1NC(=O)c1ccc([N+](=O)[O-])cc1 | 4 | 5 | -3 | -13 | -8 | 24
Cc1cc(C(C)(C)C)oc1C(=O)N(CC(=O)NC1CCCC1)Cc1ccccc1Cl | 25 | 7 | 7 | -5 | 105* | 89*
Cc1ccc(S(=O)(=O)NN2C(=O)/C(=C/c3cccn3C)SC2=S)cc1 | -6 | 7 | -3 | -3 | -9 | 8
Cc1cc(/C=C2/C(=O)N(C)C(=S)N2C)ccc1N1CCCC1 | 42* | 4 | -12 | 22 | 65* | 6
O=C(CSc1nc2ccccc2c(=O)n1Cc1ccc(Cl)cc1)NCc1cccs1 | -12 | 7 | 2 | 10 | -26 | 10
CCCc1cc(=O)[nH]c(Nc2ccc(Cl)cc2)n1 | 79* | 1 | -14 | 2 | 22 | 23
Cc1ccc(Nc2nc(NCc3ccco3)c3ccccc3n2)cc1 | 56* | 42* | 34* | -51 | 47* | 33
COc1ccc(CS(=O)(=O)/C(Cl)=C(/Cl)C(=O)Nc2ccc(OC)nc2)cc1 | -4 | 11 | 39* | -26 | -20 | 28
O=C1c2ccccc2-c2nc3ccccc3cc21 | -3 | · | -1 | · | -3 | 58*
O=C(Nc1ccon1)c1cc(-c2ccccc2)nc2ccccc12 | -26 | · | -3 | 24 | -12 | 21
COc1nc(NC(C)=O)nc(C)c1Br | 0 | 3 | -12 | 26 | -4 | 10
CCCn1c(=O)c(C(=O)NCCN2CCNCC2)c(O)c2ccccc21 | · | 10 | · | -30 | · | ·
CCOC(=O)c1nn(-c2cccc(OC)c2)c2nc(Nc3ccccc3)cc(=O)n12 | 94* | 14 | -6 | 39 | -5 | 14
COCCCn1[nH]c2c3c(ccc2c1=O)C(=O)c1ccccc1C3=O | -13 | 12 | 3 | 15 | -10 | 75*
O=C(Nc1ccc(Cl)c([N+](=O)[O-])c1)Nc1nc2ccccc2s1 | 2 | 8 | 12 | 16 | 10 | -3
COc1ccc(Br)cc1/C=C1\Oc2ccccc2NC1=O | -2 | · | 8 | · | -20 | 2
Cc1ccc2oc(-c3cccc(NC(=O)c4ccccn4)c3)nc2c1 | -4 | · | -19 | · | -42 | 68*
Cc1onc(-c2ccccc2Cl)c1C(=O)OCc1cnc(Cl)s1 | -21 | 5 | 0 | 64* | -31 | 17
CCOC(=O)C1CCCN(C(=O)C2c3ccccc3Oc3ccccc32)C1 (stereo unspecified) | 22 | 2 | 12 | 1 | 22 | 45*
